Screens (PubChem)
SIRT5 block – blocks human SIRT5 desuccinylation of peptide; Q9NXA8; Purified SirT5, succinyl-peptide AMC, trypsin-coupled fluorescence; inhibition, % at 15 µM; 330,000 compounds, 1.1% hits; AID 652115; in the data active = inhibition above about 15%; inconclusive = no clear call, values can overlap the other calls
Target sequence (Q9NXA8 whole entry, looked up): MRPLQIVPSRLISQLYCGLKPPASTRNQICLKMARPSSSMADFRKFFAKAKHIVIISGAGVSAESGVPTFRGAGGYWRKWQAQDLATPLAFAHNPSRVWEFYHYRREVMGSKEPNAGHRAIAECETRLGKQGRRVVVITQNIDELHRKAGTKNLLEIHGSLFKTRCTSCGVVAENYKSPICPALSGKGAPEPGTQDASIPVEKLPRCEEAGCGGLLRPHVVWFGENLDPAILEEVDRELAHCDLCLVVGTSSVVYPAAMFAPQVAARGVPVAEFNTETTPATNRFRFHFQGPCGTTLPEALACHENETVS
FN deposit inh – fibronectin deposition inhibition; AH1F fibroblasts, Alexa488-fibronectin deposition fluorescence, overnight; inhibition, % at 12.6 µM; 350,000 compounds, 0.086% hits; AID 743247;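 active = mean inhibition across replicates of 30% or more, regardless of how many single replicates reach that level; inconclusive = mean under 30% yet at least half of replicates reach 30%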;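 also: positive control wells lacked labelled fibronectin entirely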
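Schedule: 1 h cell adhesion before compound, then overnight fibronectin incubation; test system: AH1F fibroblast monolayer depositing Alexa488-labelled fibronectin into matrix; quantity: 10000 AH1F cells per well; probe or stimulus: fluorescent fibronectin at 24 nM final; signal: fluorescence, ex 485 nm, em 525 nm; evaluation: percent inhibition as loss of matrix-bound fibronectin fluorescence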
ARNT-TACC3 inh – disrupts binding between human ARNT and TACC3; Q9Y6A5; AlphaScreen His-ARNT PAS-B/GST-TACC3 binding, luminescence; TACC3 fragment carries E629A point mutation; inhibition, % at 9.99 µM; 390,000 compounds, 0.66% hits;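 active = mean inhibition of replicates at least 50% and at least half of replicates each reaching 50%; inconclusive = half or more replicates reach 50% but mean below 50%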;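 also: 0% = complete ARNT plus TACC3 wells and 100% = ARNT alone without TACC3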
DENV2 CPE – inhibitors of DENV2 cytopathic effect. DENV2-infected cells, cytopathic effect rescue, plate reader. CPE inhibition, % at 9.99 µM. 350,000 compounds, 1.7% hits; in the data active = CPE inhibition above about 20%, passing the limit was not always enough; inconclusive = no clear call, values can overlap the other calls; tested in BHK-21 cells;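 also: 0% = median of neutral control wells and 100% = median of positive control wells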
XiGFP reactiv – activators of X-chromosome reactivation in mouse fibroblasts; XiGFP mouse fibroblasts, % GFP-positive cells imaging, 3 d; cells co-treated with 5-aza-dC sensitizer; scaled so ellipticine positive control = 100%; activation, % at 7.58 µM; 360,000 compounds, 0.055% hits; AID 743238;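 active = mean normalized replicate activation at least 10% and every replicate at or above 10%; inconclusive = only one of the two criteria met; inactive = mean below 10% and not all replicates reach 10%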;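 also: 0% = median of on-plate neutral control wells and 100% = ellipticine 6 µM median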
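Assay system: SV40-immortalized XiGFP fibroblast cells, line 68-5-11; buffer or medium: DMEM plus 5-aza-dC sensitizer; compound: one concentration, pinned; timing: compounds 3 days, fix/stain 15 min at room temperature; benchmarks: positive control ellipticine, 6 µM final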
FGF22 binding – binders of recombinant human FGF22 by thermal shift. activity (Tm shift, normalised), % at 9.99 µM. 340,000 compounds, 1.5% hits. SYPRO orange fluorescence; percent of sucrose octasulfate shift, DMSO zero. Q9HCT0. AID 651658;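 active = mean Tm shift, scaled 0 neutral to 100 positive control, at about 1.3% or above, every replicate too, limit read from the data; inconclusive = no clear call, values can overlap the other calls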
Target sequence (Q9HCT0 whole entry, looked up): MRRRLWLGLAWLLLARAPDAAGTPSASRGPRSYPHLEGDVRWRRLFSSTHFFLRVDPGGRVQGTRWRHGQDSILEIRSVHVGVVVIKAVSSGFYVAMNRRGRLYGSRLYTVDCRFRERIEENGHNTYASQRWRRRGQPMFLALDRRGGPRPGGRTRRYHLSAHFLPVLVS
* marks the source's active call; other numbers are inactive results; ? = inconclusive; . = no result given. Only some compounds are listed: those with a hit (about 3.8% of all), similar ones and a draw of the others.

SMILES	SIRT5 block	FN deposit inh	ARNT-TACC3 inh	DENV2 CPE	XiGFP reactiv	FGF22 binding
CCC(=O)Nc1nc(C)c(-c2csc(Nc3cccc(C(=O)O)c3)n2)s1	1.7	-7.5	-3.6	0.3	0.0	1.1
O=[N+]([O-])c1ccc(C=CC=Cc2ccccc2)cc1	1.7	-2.7	.	-1.3	-0.1	0.1
CCCNC(=O)N1CC2(C1)CN(C(=O)CC1CC1)[C@H](CO)c1c2c2ccc(OC)cc2n1C	1.4	.	.	0.5	0.4	0.0
CC(C)CC#Cc1ccc2c(c1)O[C@@H](CN(C)C)[C@@H](C)CN([C@@H](C)CO)S2(=O)=O	6.4	8.1	-19.7	27.0*	0.0	-0.3
O=C(O)[C@@H]1[C@@H](CO)[C@@H]2Cn3c(ccc(-c4ccccc4F)c3=O)[C@@H]2N1Cc1ccccc1	18.5*	-9.8	4.2	0.1	0.3	-0.2
O=C(c1ccc2nccnc2c1)N1CCN(c2ccccc2)CC1	-2.3	2.8	-3.6	35.4*	0.2	-0.5
COCCCNc1nc(=S)[nH]c2cc(OC)c(OC)cc12	.	.	64.4*	.	.	.
CNC(=O)C[C@@H]1CC[C@@H]2[C@H](COC[C@@H](O)CN2Cc2ccncc2)O1	-2.5	4.3	-1.6	24.9*	0.3	0.3
COc1ccc(S(=O)(=O)N(C)C[C@@H]2Oc3c(NS(=O)(=O)c4ccc(C)cc4)cccc3C(=O)N([C@@H](C)CO)C[C@H]2C)cc1	3.7	.	.	.	-1.1	-0.3
C[C@@H]1CN([C@H](C)CO)C(=O)Cc2cc(NS(=O)(=O)c3ccc(F)cc3)ccc2O[C@H]1CN(C)Cc1ccc(Cl)c(Cl)c1	.	.	.	.	-0.9	.
CN(C)C(=O)c1ccc(-c2ccc([C@@H]3[C@@H](C#N)N(C(=O)C4CCC4)[C@H]3CO)cc2)cc1	-0.7	1.9	-2.7	5.5	-0.1	0.0
O=C(C[C@H]1C[C@@H]2c3cc(NC(=O)C4CCC4)ccc3O[C@@H]2[C@@H](CO)O1)NCC(F)(F)F	10.9	-2.2	-6.1	6.1	0.1	.
O=C(CSC1=NNC(c2ccccn2)S1)Nc1cccc(Cl)c1 (stereo not given)	-3.2	7.3	11.6	3.2	-0.1	-0.1
CN(C[C@@H]1N[C@H](CO)[C@@H]1c1ccc(C2=CCCC2)cc1)S(C)(=O)=O	15.5*	-2.8	3.2	3.9	0.0	-0.5
CCCc1nc(Cl)c(C#N)c2c1CCCC2	111.8*	-3.3	-13.9	.	0.0	0.0
Cc1cc(C)c2nc(SC(C)C(=O)NCC(=O)Nc3ccc(F)c(F)c3F)cc(C)c2c1 (stereo not given)	-5.2	-1.7	-0.2	27.8*	0.1	42.3
COc1cccc(-c2ccc3c(c2)O[C@@H](CN(C)C(=O)c2ccccc2F)[C@H](C)CN([C@@H](C)CO)S3(=O)=O)c1	20.1*	.	-13.1	-1.7	-0.1	-0.1
O=C(NCCN1CCCCC1)[C@@H]1N[C@@H]2c3ccc(-c4ccc(F)cc4)c(=O)n3C[C@@H]2[C@H]1CO	2.8	.	1.6	6.8	0.2	0.0
COCC(=O)N1C[C@@H]2[C@H](c3ccccc31)[C@@H](CO)N2Cc1ccccc1	-3.1	.	7.0	7.9	0.1	0.1
C[C@H](CO)N1C[C@H](C)[C@@H](CN(C)C(=O)Nc2ccc3c(c2)OCO3)Oc2ccc(NS(C)(=O)=O)cc2CC1=O	4.1	.	.	30.6*	0.2	-0.2
O=C([C@H]1[C@H](CO)[C@H]2Cn3c(cccc3=O)[C@@H]1N2CC1CCCCC1)N1CCOCC1	3.8	.	8.4	62.9*	0.3	-0.2
O=S(=O)(NN=Cc1cccc(Cl)c1)c1ccccc1	1.2	-5.2	.	27.7*	0.3	0.4
COc1cc2[nH]c(=S)nc(NCCc3ccc(C)cc3)c2cc1OC	-0.7	23.5	32.4	10.3	0.0	0.2
COc1ccc(-c2cc(C)nc(SCc3cccc(C(=O)O)c3)n2)cc1	.	4.9	-15.5	-0.7	0.1	0.1
CO[C@H]1CN(C)C(=O)c2ccc(NC(=O)C3CCCCC3)cc2OC[C@@H](C)N(Cc2cccnc2)C[C@@H]1C	1.7	3.8	1.0	3.5	0.0	0.0
COc1ccc(CCNC(=O)COC(=O)/C=C/c2cccs2)cc1	-0.4	-3.2	-1.7	-5.8	0.3	42.9*
